The text below walks through data of ChEMBL document CHEMBL4680111, “Target Validation and Identification of Novel Boronate Inhibitors of the Plasmodium falciparum Proteasome” (J Med Chem, 2018).

Assay [1] deals with T1, Proteasome Macropain subunit MB1 (Homo sapiens, UniProt P28074).
T1 sequence (P28074 whole entry): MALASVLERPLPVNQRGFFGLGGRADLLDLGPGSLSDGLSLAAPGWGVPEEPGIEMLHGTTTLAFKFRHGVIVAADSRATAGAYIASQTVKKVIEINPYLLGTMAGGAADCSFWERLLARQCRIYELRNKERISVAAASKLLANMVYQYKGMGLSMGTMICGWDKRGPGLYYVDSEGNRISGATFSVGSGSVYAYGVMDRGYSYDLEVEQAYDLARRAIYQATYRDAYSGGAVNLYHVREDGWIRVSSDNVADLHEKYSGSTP
Description: Binding affinity to human 20S constitutive proteasome beta 5 subunit assessed as equilibrium constant using fluorogenic peptide Ac-WLA-AMC as substrate in presence of PA28alpha by fluorescence based microplate reader assay.

The nature of assay [2]: Binding affinity to Plasmodium falciparum 20S proteasome beta 5 subunit assessed as equilibrium constant using fluorogenic peptide Ac-WLA-AMC as substrate in presence of PA28alpha by fluorescence based microplate reader assay.
The target in assay [3] is Proteasome Macropain subunit (Homo sapiens) (UniProt P49721). Kind of assay: Binding affinity to human 20S constitutive proteasome beta 2 subunit assessed as half-life using fluorogenic peptide Ac-WLR-AMC as substrate in presence of PA28alpha by fluorescence based microplate reader assay.
Sequence of Proteasome Macropain subunit (Homo sapiens) (P49721 whole entry): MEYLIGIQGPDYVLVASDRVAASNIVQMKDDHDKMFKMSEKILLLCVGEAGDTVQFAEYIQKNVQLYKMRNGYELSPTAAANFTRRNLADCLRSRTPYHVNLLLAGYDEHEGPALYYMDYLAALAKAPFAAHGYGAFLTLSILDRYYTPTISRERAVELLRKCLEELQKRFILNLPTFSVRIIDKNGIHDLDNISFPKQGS
Assay [4] deals with T2, Proteasome component C5 (Homo sapiens) (UniProt P20618).
T2 sequence (whole entry): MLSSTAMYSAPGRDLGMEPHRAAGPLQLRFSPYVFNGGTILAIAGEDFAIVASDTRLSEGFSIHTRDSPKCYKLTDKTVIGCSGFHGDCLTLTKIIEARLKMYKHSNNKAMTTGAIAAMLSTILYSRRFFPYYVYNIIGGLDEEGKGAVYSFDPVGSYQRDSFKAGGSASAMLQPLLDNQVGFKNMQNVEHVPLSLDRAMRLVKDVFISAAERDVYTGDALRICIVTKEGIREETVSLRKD
Kind of assay: Inhibition of human 20S constitutive proteasome beta 1 subunit assessed as inhibition of BMV037 probe labeling at 1 uM incubated for 1 hr by SDS-PAGE analysis. An outline of the steps:
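Purified human constitutive 20S (20 nM) was treated with compound at 37°C for 1 h, then labelled with 10 µM BMV037 at 37°C for 2 h. Samples were run on 10% Bis-Tris gel with MOPS buffer, and active subunits were detected by Cy5 fluorescence scan.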

Activity calls are given as the source filed them. No cut-off for these calls is given here.

The term Ki denotes the dissociation constant of the complex between target and ligand, obtained from inhibition or displacement. `CC(C)C[C@H](NC(=O)[C@H](Cc1ccccc1)NC(=O)Cc1ccc(O)cc1)B(O)O`: the values for the Ki in assay [1] and in assay [2] were 0.13 nM and 4.3 nM, respectively. In assay [3], the T1/2 came out at 2 min.

Consider `Cc1ccc(S(=O)(=O)N[C@@H](CC(=O)NCC(C)(C)C)C(=O)N[C@@H](Cc2ccccc2)C(=O)N[C@@H](CC(C)C)B(O)O)cc1`, for which the inhibition entry in assay [4] was “inactive”.
